ChEMBL document CHEMBL1151448, “Comparative antianaerobic activities of doripenem determined by MIC and time-kill analysis” (2008)
Values after ≈ are worked out from the molar mass of the structure shown.

Experiments:
Assay type in all cases: functional
Bacteroides fragilis [1] = experiment: Antimicrobial activity against beta lactamase-positive Bacteroides fragilis isolated from intra-abdominal infection and pelvic inflammatory disease patients after 48 hrs by agar dilution method
Procedure, shortened: (§1)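 CLSI agar dilution on brucella blood agar supplemented with laked sheep blood, hemin and vitamin K. Inocula of about 1 × 10^5 CFU/spot were applied by Steers replicator, and plates were incubated 48 h at 35°C in an anaerobic glove box. MIC was the concentration giving marked growth reduction versus the anaerobic control plate. QC strains were included each run, and β-lactamase was detected by Cefinase disk.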

[2] = system: Bacteroides thetaiotaomicron; experiment: Antimicrobial activity against beta lactamase-positive Bacteroides thetaiotaomicron isolated from intra-abdominal infection and pelvic inflammatory disease patients after 48 hrs by agar dilution method; procedure, shortened: as §1
Bacteroides fragilis [3] = experiment: Antimicrobial activity against beta lactamase-positive Bacteroides fragilis isolated from intra-abdominal infection and pelvic inflammatory disease patients after 48 hrs by time kill analysis
Procedure, shortened: (§2)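 The MIC was read by inspecting macrodilution time-kill tubes. Vials held prereduced brucella broth with 5% laked horse blood cells, hemin 5 μg/ml and vitamin K1 1 μg/ml. Final inoculum was 10^6–10^7 CFU/ml, prepared inside the anaerobe chamber. Vials were incubated 48 h at 35°C in a shaking water bath.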

Prevotella intermedia [4] = experiment: Antimicrobial activity against beta lactamase-positive Prevotella intermedia isolated from intra-abdominal infection and pelvic inflammatory disease patients after 48 hrs by time kill analysis; procedure, shortened: as §2
Finegoldia magna [5] = experiment: Antimicrobial activity against beta lactamase-positive Finegoldia magna isolated from intra-abdominal infection and pelvic inflammatory disease patients after 48 hrs by time kill analysis; procedure, shortened: as §2
Fusobacterium nucleatum [6] = experiment: Antimicrobial activity against beta lactamase-positive Fusobacterium nucleatum isolated from intra-abdominal infection and pelvic inflammatory disease patients after 48 hrs by time kill analysis; procedure, shortened: as §2
Clostridium perfringens [7] = experiment: Antimicrobial activity against Clostridium perfringens isolated from intra-abdominal infection and pelvic inflammatory disease patients after 48 hrs by time kill analysis
Procedure, shortened: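 Macrodilution in prereduced brucella broth with 5% laked horse blood cells, 5 μg/ml hemin and 1 μg/ml vitamin K1. Final inoculum 10^6 to 10^7 CFU/ml, prepared inside the anaerobe chamber. Vials incubated 48 h at 35°C in a shaking water bath. MIC read by inspecting the time-kill tubes, alongside an antibiotic-free growth control.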

Bacteroides ovatus = experiment: Antimicrobial activity against beta lactamase-positive Bacteroides ovatus isolated from intra-abdominal infection and pelvic inflammatory disease patients after 48 hrs by agar dilution method; procedure, shortened: as §1
Phocaeicola vulgatus = experiment: Antimicrobial activity against beta lactamase-positive Bacteroides vulgatus isolated from intra-abdominal infection and pelvic inflammatory disease patients after 48 hrs by agar dilution method; procedure, shortened: as §1
[8] = system: Parabacteroides distasonis; experiment: Antimicrobial activity against beta lactamase-positive Bacteroides distasonis isolated from intra-abdominal infection and pelvic inflammatory disease patients after 48 hrs by agar dilution method; procedure, shortened: as §1
Prevotella bivia = experiment: Antimicrobial activity against beta lactamase-positive Prevotella bivia isolated from intra-abdominal infection and pelvic inflammatory disease patients after 48 hrs by agar dilution method; procedure, shortened: as §1
Prevotella disiens = experiment: Antimicrobial activity against beta lactamase-positive Prevotella disiens isolated from intra-abdominal infection and pelvic inflammatory disease patients after 48 hrs by agar dilution method; procedure, shortened: as §1
Prevotella intermedia [9] = experiment: Antimicrobial activity against beta lactamase-positive Prevotella intermedia isolated from intra-abdominal infection and pelvic inflammatory disease patients after 48 hrs by agar dilution method; procedure, shortened: as §1
Prevotella nigrescens = experiment: Antimicrobial activity against beta lactamase-positive Prevotella nigrescens isolated from intra-abdominal infection and pelvic inflammatory disease patients after 48 hrs by agar dilution method; procedure, shortened: as §1
[10] = system: Prevotella melaninogenica; experiment: Antimicrobial activity against beta lactamase-positive Prevotella melaninogenica isolated from intra-abdominal infection and pelvic inflammatory disease patients after 48 hrs by agar dilution method; procedure, shortened: as §1
Prevotella denticola = experiment: Antimicrobial activity against beta lactamase-positive Prevotella denticola isolated from intra-abdominal infection and pelvic inflammatory disease patients after 48 hrs by agar dilution method; procedure, shortened: as §1
Prevotella corporis = experiment: Antimicrobial activity against beta lactamase-positive Prevotella corporis isolated from intra-abdominal infection and pelvic inflammatory disease patients after 48 hrs by agar dilution method; procedure, shortened: as §1
Prevotella buccae = experiment: Antimicrobial activity against beta lactamase-positive Prevotella buccae isolated from intra-abdominal infection and pelvic inflammatory disease patients after 48 hrs by agar dilution method; settings: Segatella buccae; procedure, shortened: as §1
[11] = system: Porphyromonas asaccharolytica; experiment: Antimicrobial activity against Porphyromonas asaccharolyticus isolated from intra-abdominal infection and pelvic inflammatory disease patients after 48 hrs by agar dilution method; procedure, shortened: as §1
Porphyromonas gingivalis = experiment: Antimicrobial activity against Porphyromonas gingivalis isolated from intra-abdominal infection and pelvic inflammatory disease patients after 48 hrs by agar dilution method; procedure, shortened: as §1
Porphyromonas levii = experiment: Antimicrobial activity against Porphyromonas levii isolated from intra-abdominal infection and pelvic inflammatory disease patients after 48 hrs by agar dilution method; procedure, shortened: as §1
Fusobacterium nucleatum [12] = experiment: Antimicrobial activity against beta lactamase-positive Fusobacterium nucleatum isolated from intra-abdominal infection and pelvic inflammatory disease patients after 48 hrs by agar dilution method; procedure, shortened: as §1
[13] = system: Fusobacterium necrophorum; experiment: Antimicrobial activity against Fusobacterium necrophorum isolated from intra-abdominal infection and pelvic inflammatory disease patients after 48 hrs by agar dilution method; procedure, shortened: as §1
Fusobacterium varium = experiment: Antimicrobial activity against Fusobacterium varium isolated from intra-abdominal infection and pelvic inflammatory disease patients after 48 hrs by agar dilution method; procedure, shortened: as §1
Fusobacterium mortiferum = experiment: Antimicrobial activity against beta lactamase-positive Fusobacterium mortiferum isolated from intra-abdominal infection and pelvic inflammatory disease patients after 48 hrs by agar dilution method; procedure, shortened: as §1
Finegoldia magna [14] = experiment: Antimicrobial activity against Finegoldia magna isolated from intra-abdominal infection and pelvic inflammatory disease patients after 48 hrs by agar dilution method; procedure, shortened: as §1
Parvimonas micra = experiment: Antimicrobial activity against Micromonas micros isolated from intra-abdominal infection and pelvic inflammatory disease patients after 48 hrs by agar dilution method; procedure, shortened: as §1
[15] = system: Peptostreptococcus anaerobius; experiment: Antimicrobial activity against Peptostreptococcus anaerobius isolated from intra-abdominal infection and pelvic inflammatory disease patients after 48 hrs by agar dilution method; procedure, shortened: as §1
Anaerococcus prevotii = experiment: Antimicrobial activity against Anaerococcus prevotii isolated from intra-abdominal infection and pelvic inflammatory disease patients after 48 hrs by agar dilution method; procedure, shortened: as §1
Anaerococcus tetradius = experiment: Antimicrobial activity against Anaerococcus tetradius isolated from intra-abdominal infection and pelvic inflammatory disease patients after 48 hrs by agar dilution method; procedure, shortened: as §1
[16] = system: Peptoniphilus asaccharolyticus; experiment: Antimicrobial activity against Peptoniphilus asaccharolyticus isolated from intra-abdominal infection and pelvic inflammatory disease patients after 48 hrs by agar dilution method; procedure, shortened: as §1
Clostridium perfringens [17] = experiment: Antimicrobial activity against Clostridium perfringens isolated from intra-abdominal infection and pelvic inflammatory disease patients after 48 hrs by agar dilution method
Procedure, shortened: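 CLSI agar dilution on brucella blood agar supplemented with laked sheep blood, hemin and vitamin K. Inoculum about 1 × 10^5 CFU/spot, applied by Steers replicator. Plates incubated 48 h at 35°C in an anaerobic glove box. MIC is the concentration giving marked growth reduction versus the anaerobic control plate. Standard QC strains included in each run.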

Clostridioides difficile = experiment: Antimicrobial activity against Clostridium difficile isolated from intra-abdominal infection and pelvic inflammatory disease patients after 48 hrs by agar dilution method; procedure, shortened: as §1
[Clostridium] innocuum = Antimicrobial activity against Clostridium innocuum isolated from intra-abdominal infection and pelvic inflammatory disease patients after 48 hrs by agar dilution method; procedure, shortened: as §1
Thomasclavelia ramosa = experiment: Antimicrobial activity against Clostridium ramosum isolated from intra-abdominal infection and pelvic inflammatory disease patients after 48 hrs by agar dilution method; procedure, shortened: as §1
[18] = system: Paraclostridium bifermentans; experiment: Antimicrobial activity against Clostridium bifermentans isolated from intra-abdominal infection and pelvic inflammatory disease patients after 48 hrs by agar dilution method; procedure, shortened: as §1
[19] = system: Enterocloster clostridioformis; experiment: Antimicrobial activity against Clostridium clostridioforme isolated from intra-abdominal infection and pelvic inflammatory disease patients after 48 hrs by agar dilution method; procedure, shortened: as §1
[20] = system: Paeniclostridium sordellii; experiment: Antimicrobial activity against Clostridium sordellii isolated from intra-abdominal infection and pelvic inflammatory disease patients after 48 hrs by agar dilution method; settings: Paraclostridium sordellii; procedure, shortened: as §1
[21] = system: Clostridium paraputrificum; experiment: Antimicrobial activity against Clostridium paraputrificum isolated from intra-abdominal infection and pelvic inflammatory disease patients after 48 hrs by agar dilution method; procedure, shortened: as §1
Clostridium cadaveris = experiment: Antimicrobial activity against Clostridium cadaveris isolated from intra-abdominal infection and pelvic inflammatory disease patients after 48 hrs by agar dilution method; procedure, shortened: as §1

## CO/N=C(\C(=O)N[C@@H]1C(=O)N2C(C(=O)O)=C(CSc3nc(=O)c(O)nn3C)CS[C@H]12)c1csc(N)n1 [CEFTRIAXONE]
Bacteroides fragilis [1]
  MIC50: 64 µg/mL (≈ 115 µM)
  MIC90: > 128 µg/mL
[2]
  MIC50: > 128 µg/mL
  MIC90: > 128 µg/mL
Bacteroides fragilis [3]
  MIC: 0.25 µg/mL (≈ 0.451 µM)
Prevotella intermedia [4]
  MIC: 0.125 µg/mL (≈ 0.225 µM)
Finegoldia magna [5]
  MIC: 8 µg/mL (≈ 14.4 µM)
Fusobacterium nucleatum [6]
  MIC: 0.125 µg/mL (≈ 0.225 µM)
Clostridium perfringens [7]
  MIC: 2 µg/mL (≈ 3.61 µM)
Bacteroides ovatus
  MIC50: 64 µg/mL (≈ 115 µM)
  MIC90: > 128 µg/mL
Phocaeicola vulgatus
  MIC50: 16 µg/mL (≈ 28.9 µM)
  MIC90: > 128 µg/mL
[8]
  MIC50: 8 µg/mL (≈ 14.4 µM)
  MIC90: > 128 µg/mL
Prevotella bivia
  MIC50: 8 µg/mL (≈ 14.4 µM)
  MIC90: 64 µg/mL (≈ 115 µM)
Prevotella disiens
  MIC50: 2 µg/mL (≈ 3.61 µM)
  MIC90: 64 µg/mL (≈ 115 µM)
Prevotella intermedia [9]
  MIC50: 4 µg/mL (≈ 7.21 µM)
  MIC90: 64 µg/mL (≈ 115 µM)
Prevotella nigrescens
  MIC50: 4 µg/mL (≈ 7.21 µM)
  MIC90: 16 µg/mL (≈ 28.9 µM)
[10]
  MIC50: 4 µg/mL (≈ 7.21 µM)
  MIC90: 16 µg/mL (≈ 28.9 µM)
Prevotella denticola
  MIC50: 4 µg/mL (≈ 7.21 µM)
  MIC90: 64 µg/mL (≈ 115 µM)
Prevotella corporis
  MIC50: 4 µg/mL (≈ 7.21 µM)
  MIC90: 32 µg/mL (≈ 57.7 µM)
Prevotella buccae
  MIC50: 0.25 µg/mL (≈ 0.451 µM)
  MIC90: 4 µg/mL (≈ 7.21 µM)
[11]
  MIC: ≤ 0.125 µg/mL
Porphyromonas gingivalis
  MIC: ≤ 0.125 µg/mL
Porphyromonas levii
  MIC: ≤ 0.125 µg/mL
Fusobacterium nucleatum [12]
  MIC50: 0.25 µg/mL (≈ 0.451 µM)
  MIC90: 0.5 µg/mL (≈ 0.902 µM)
[13]
  MIC50: ≤ 0.125 µg/mL
  MIC90: 0.5 µg/mL (≈ 0.902 µM)
Fusobacterium varium
  MIC50: 4 µg/mL (≈ 7.21 µM)
  MIC90: 8 µg/mL (≈ 14.4 µM)
Fusobacterium mortiferum
  MIC50: 0.25 µg/mL (≈ 0.451 µM)
  MIC90: ≥ 128 µg/mL
Finegoldia magna [14]
  MIC50: 8 µg/mL (≈ 14.4 µM)
  MIC90: 8 µg/mL (≈ 14.4 µM)
Parvimonas micra
  MIC: ≤ 0.125 µg/mL
  MIC50: ≤ 0.125 µg/mL
  MIC90: 1 µg/mL (≈ 1.8 µM)
[15]
  MIC: 0.5 µg/mL (≈ 0.902 µM)
  MIC50: 0.5 µg/mL (≈ 0.902 µM)
  MIC90: 16 µg/mL (≈ 28.9 µM)
Anaerococcus prevotii
  MIC: ≤ 0.125 µg/mL
Anaerococcus tetradius
  MIC: 0.25 µg/mL (≈ 0.451 µM)
  MIC50: 0.25 µg/mL (≈ 0.451 µM)
[16]
  MIC: ≤ 0.125 µg/mL
  MIC50: ≤ 0.125 µg/mL
  MIC90: 1 µg/mL (≈ 1.8 µM)
Clostridium perfringens [17]
  MIC50: 2 µg/mL (≈ 3.61 µM)
  MIC90: 4 µg/mL (≈ 7.21 µM)
Clostridioides difficile
  MIC50: 64 µg/mL (≈ 115 µM)
  MIC90: 64 µg/mL (≈ 115 µM)
[Clostridium] innocuum
  MIC50: 16 µg/mL (≈ 28.9 µM)
Thomasclavelia ramosa
  MIC50: 0.5 µg/mL (≈ 0.902 µM)
[18]
  MIC: 0.25 µg/mL (≈ 0.451 µM)
[19]
  MIC: 64 µg/mL (≈ 115 µM)
[20]
  MIC: 0.25 µg/mL (≈ 0.451 µM)
[21]
  MIC: 4 µg/mL (≈ 7.21 µM)
Clostridium cadaveris
  MIC: 4 µg/mL (≈ 7.21 µM)
